Measured values as given in ChEMBL document CHEMBL1138142, “Novel endoperoxides: synthesis and activity against Candida species” (Bioorg Med Chem Lett, 2006).

What was measured:
Format in all cases: functional, organism-based
Candida tropicalis = assay: Inhibitory activity against Candida tropicalis
Summary of the method: (§1)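 Microbroth dilution in YEPD (1% yeast extract, 2% peptone, 2% glucose, […]), starting inoculum A595 0.2–0.3; compounds as twofold serial dilutions down from 1 mM, growth control on same plate. Shaken at 35 °C; A595 read at addition and 2 h later. Triplicates averaged, IC50 (50% growth inhibition) calculated. Strains: C. albicans JRW #5, C. krusei WM 03,204 (clinical isolates), C. tropicalis ATCC 750.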

Candida albicans = assay: Inhibitory activity against Candida albicans; summary of the method: as §1
Pichia kudriavzevii = assay: Inhibitory activity against Candida krusei; summary of the method: as §1

Compound	IC50 (Candida tropicalis; Candida tropicalis) [µM]	IC50 (Candida albicans; Candida albicans) [µM]	IC50 (Pichia kudriavzevii; Pichia kudriavzevii) [µM]	IC50 (Candida tropicalis) [µM]	IC50 (Candida albicans) [µM]	IC50 (Pichia kudriavzevii) [µM]
C1CCC([C@H]2OOC[C@@H]3O[C@@H]32)CC1	125	250	500			
C1CCC([C@H]2OO[C@@H](C3CCCC3)[C@H]3O[C@H]32)C1	125	250	125			
C1=C[C@H](C2CCCC2)OO[C@@H]1C1CCCC1	125	250	> 1000			
C1CC([C@H]2OO[C@@H](C3CCC3)[C@H]3O[C@H]32)C1	250	250	500			
C1=C[C@@H](C2CCCCC2)OOC1	40	9.5	75			
C[C@@H]1[C@H](O)[C@@H](C)/C=C/C=C/C=C/C=C/C=C/C=C/C=C/[C@H](O[C@@H]2O[C@H](C)[C@@H](O)[C@H](N)[C@@H]2O)C[C@@H]2O[C@](O)(C[C@@H](O)C[C@@H](O)[C@H](O)CC[C@@H](O)C[C@@H](O)CC(=O)O[C@H]1C)C[C@H](O)[C@H]2C(=O)O [AMPHOTERICIN B]	0.1	< 0.5	0.2			
C1CC([C@H]2OO[C@@H](C3CCC3)[C@@H]3O[C@@H]32)C1	500	250	500			
C1=C[C@@H](C2CCCC2)OOC1	250	500	> 1000			
C1=C[C@H](C2CCCCC2)OO[C@@H]1C1CCCCC1	200	> 1000	400			
C1CCC([C@H]2OOC[C@H]3O[C@@H]23)C1	75	250	300			
O=C(C1CCCCC1)[C@H]1O[C@H]1[C@@H](O)C1CCCCC1	63	250	500			
C1CCC([C@H]2OO[C@@H](C3CCCCC3)[C@@H]3O[C@@H]32)CC1	200	100	> 1000			
C1CCC([C@H]2OOC[C@@H]3O[C@@H]32)C1	250	500	500			
C1=C[C@H](C2CCC2)OO[C@@H]1C1CCC1	125	125	250			
C1CCC([C@H]2OO[C@@H](C3CCCC3)[C@@H]3O[C@@H]32)C1	125	125	63			
CC(=O)N1CCN(c2ccc(OCC3COC(Cn4ccnc4)(c4ccc(Cl)cc4Cl)O3)cc2)CC1 (centres undefined) [KETOCONAZOLE]	12	250	100			
NYSTATIN				100	250	100
C1CCC([C@H]2OO[C@@H](C3CCCCC3)[C@H]3O[C@H]32)CC1	25	100	400			
